In the library only some 3.9% were active in any assay of this set; here they are far more common.
tim23-1 inh: tim23-1 yeast growth inhibition | S. cerevisiae tim23-1 growth, BacTiter-Glo luminescence, 24 h | inhibition, % at 20 µM | hit rate 1.3% among 330,000 | AID 463212;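 active means growth inhibition of the mutant yeast at or above 50%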;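 further: temperature-sensitive mutant grown at 25 °C; plate controls were DMSO-treated mutant yeast for no effect and medium wells lacking yeast for full effect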
TIM10 inh: TIM10 yeast growth inhibition | hit rate 1.4% among 330,000 | S. cerevisiae TIM10 strain growth, BacTiter-Glo luminescence, 24 h | inhibition, % at 10 µM | AID 463195;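 active means inhibition of 40% or more at the single tested concentration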;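 further: wild-type TIM10 isogenic control strain grown at permissive 25 °C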
tim10-1 inh: inhibits growth of tim10-1 mutant yeast; S. cerevisiae tim10-1 ts strain growth, BacTiter-Glo, 24 h; inhibition, % at 20 µM; hit rate 2.2% among 330,000; AID 463190;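 active means inhibition of at least 40%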;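 further: mutant grown at 25 °C; 0% = DMSO wells with yeast and 100% = wells holding no yeast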
XBP1 UPR activ: adaptive UPR (XBP1) activation | CHO-XBP1 luciferase reporter, IRE1-XBP1 UPR activation, luminescence; percent of tunicamycin response, DMSO as zero | hit rate 0.33% among 330,000 | activation, % at 20 µM | AID 463104;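 active means versus positive control, 20 µM dose yields 30% or more activation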;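 further: 100% = tunicamycin at 10 µg/mL and 0% = DMSO only wells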
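Signal: luciferase luminescence; Assay system: CHO-XBP1 luciferase reporter cells; Amount: one thousand reporter cells per well; Dosing: 20 µM single concentration, DMSO 1%; Benchmarks: high control tunicamycin 10 µg/mL final, low control DMSO vehicle only; Schedule: 6 h compound exposure at 37 °C, 5% CO2; Evaluation: percent activation relative to tunicamycin reference.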
CHOP UPR activ: activators of apoptotic arm of unfolded protein response (CHOP) | CHO-CHOP luciferase reporter, UPR activation, luminescence; percent of tunicamycin response over DMSO baseline | activation, % at 10 µM | hit rate 0.34% among 330,000 | AID 449763;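 active means at 10 µM dose, activation of 40% or more, normalized to positive control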;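 further: 100% = tunicamycin at 10 µg/mL and 0% = DMSO alone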
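measured by = luciferase luminescence | assay system = CHO-CHOP cells, stable luciferase reporter of PERK-eIF2a-CHOP signalling | amount = 500 reporter cells seeded per well | timing = 6 h compound exposure at 37 °C after overnight seeding | controls = positive tunicamycin 10 µg/mL, negative DMSO alone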
CHOP UPR conf: confirmation of apoptotic unfolded protein response (CHOP) activators | shares compounds with CHOP UPR activ | CHO-CHOP cells, CHOP-luciferase reporter luminescence; percent of tunicamycin response, DMSO as zero | activation, % at 10 µM | hit rate 64% among 1,000 | AID 463112; in the data active means activation above about 33%;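 further: 0% = DMSO wells and 100% = tunicamycin 10 µg/mL wells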
Active calls of the source: *; x = not tested or not shown.

SMILES	tim23-1 inh	TIM10 inh	tim10-1 inh	XBP1 UPR activ	CHOP UPR activ	CHOP UPR conf
CCOC(=O)c1cnc(-n2nc(C)cc2C)nc1Nc1ccc(N(C)C)cc1	32	39	40	36*	73*	35*
CSc1nnc(NC(=O)c2nc(S(=O)(=O)Cc3ccccc3F)ncc2Cl)s1	15	8	14	-9	44*	77*
Cc1cccc(C(=O)NCC(=O)NCC2COc3ccccc3O2)c1 (configuration not stated)	20	17	11	-3	1	x
CN=c1scc(-c2ccco2)n1/N=C/c1ccc(O)c(O)c1	31	-3	-24	-3	52*	70*
O=C(N/N=C/c1ccc(Cl)c([N+](=O)[O-])c1)c1cc(-c2ccc3c4c(cccc24)CC3)n[nH]1	23	32	24	1	43*	14
Cc1ccc(NC(=O)CSc2nc3ccc(Nc4nc(N5CCOCC5)nc(N5CCOCC5)n4)cc3s2)cc1	7	-1	6	78*	4	x
CCC(C)NC(=O)c1cc(-c2ccc3c(c2)OCO3)on1 (configuration not stated)	28	-7	27	-4	0	x
Cc1ccc(S(=O)(=O)N2CCCCC2)cc1C(=O)NCCN1CCOCC1	10	7	8	-2	0	x
CCN(CC)C(=N)N1c2ccccc2CCC1C (configuration not stated)	14	-6	4	2	0	x
Cn1cc(/C=C2\SC(=O)NC2=S)c2ccccc21	10	-8	-3	17	51*	67*
COc1ccc(/C=C/C(=O)c2ccc(C(=O)/C=C/c3ccc(OC)c(OC)c3)cc2)cc1OC	8	-5	22	5	84*	138*
CCCCOc1ccc(N2C(=O)CC(N(O)c3ccccc3)C2=O)cc1 (configuration not stated)	-4	-11	9	4	146*	165*
O=C(CN1CCN(S(=O)(=O)c2ccc(Cl)cc2)CC1)c1ccc(O)c(O)c1	-8	2	20	22	71*	5
Cc1cc(C)nc(Sc2ccc(C=O)cc2[N+](=O)[O-])n1	15	11	19	-3	-1	x
O=c1c2c(-c3cccs3)csc2ncn1-c1ccccc1	32	10	14	1	0	x
OC(c1ccc(OCc2ccccc2)cc1)c1nnc(-c2ccccc2)o1 (configuration not stated)	15	12	18	-3	-2	x
COC(=O)c1nn(-c2ccc(OC)cc2)c(=O)cc1O	15	-12	-8	-3	1	x
COc1ccc(CCN2CCC(Nc3nc4ccccc4n3Cc3ccc(F)cc3)CC2)cc1	-183	-79	-109	4	56*	44*
COCC(COS(N)(=O)=O)C(C)C (configuration not stated)	-2	-8	-20	-1	2	x
Cc1c(C(=O)c2no[n+]([O-])c2C(=O)c2cnn(C)c2C)cnn1C	9	-6	1	-7	55*	91*
COc1ccc(CNCCC(c2ccc(OC(C)C)cc2)c2ccccc2OC)cc1 (configuration not stated)	15	24	2	3	1	x
CC(=O)Nc1ccc(-c2csc(NC(=O)Cc3cccc(F)c3)n2)cc1	-11	-16	-22	0	0	x
COc1ccccc1N1CCN(/N=C/c2ccc(O)c(O)c2)CC1	12	-5	11	9	184*	101*
C=C(C(=O)c1ccccc1)C(C(=C)C(=O)c1ccccc1)c1ccc(OC)cc1	13	11	24	0	62*	65*
COc1ccc(CCNC(=O)c2cccc(S(=O)(=O)N3CCCCCC3)c2)cc1	38	22	26	-1	0	x
SMILES	tim23-1 inh	TIM10 inh	tim10-1 inh	XBP1 UPR activ	CHOP UPR activ	CHOP UPR conf
COc1ccc(-c2cn(Cc3ccc(C(N)=O)cc3)c(CCN)n2)cc1	19	3	-12	1	3	x
N#CCCn1cc(/C=N/O)c(-c2ccc(-c3ccccc3)cc2)n1	9	15	2	16	2	x
CCCCOC(=O)/C=C\C(=O)NC(N)=O	17	22	14	-5	88*	121*
CCCCN(C)CCNC(=O)CCn1nc(-c2ccc(C)cc2)ccc1=O	14	-12	25	0	2	x
O=c1oc2ccccc2nc1/C=C(\O)c1ccccc1	-31	-68	-48	2	-1	x
CCOc1cc(NC(=O)CCl)c(OCC)cc1NC(=O)CCl	6	7	-5	-4	153*	87*
O=C(NCc1ccc2c(c1)OCO2)c1nc(S(=O)(=O)Cc2ccccc2F)ncc1Cl	36	-21	-17	-9	43*	18
CCc1ccccc1NC(=S)N=Nc1c(O)n(C)c2ccc(S(=O)(=O)N3CCOCC3)cc12	17	4	3	0	51*	53*
Cc1nc(NCc2ccco2)c2c(C)c(C)sc2n1	34	17	37	-2	41*	15
Cc1ccc(S(=O)(=O)Nc2cccc3cccnc23)cc1	25	27	34	-5	621*	326*
Cc1cccc(Nc2nc(NCC3CCCO3)nc(N)c2[N+](=O)[O-])c1 (configuration not stated)	19	3	6	1	1	x
Cc1cnnn1-c1ccc(C(=O)CCl)cc1	28	22	20	-7	132*	-9
COc1ccc(-n2ncc(C(C)NS(=O)(=O)c3cc(F)ccc3C)c2C)cc1 (configuration not stated)	29	9	18	-2	1	x
O=C1C=C(c2ccc(F)cc2OCc2ccccc2)C[C@@H](c2ccc(F)cc2)C1	16	-15	9	0	6	x
CC(=O)N(C1CC(C)C(C#N)(C#N)C1(C#N)C#N)N(C)C (configuration not stated)	9	9	5	-7	72*	-9
CCOC(=O)CSc1cccc2cccnc12	11	4	35	5	231*	202*
O=C(O)CC1CCC(=C(Cl)Cl)C1 (configuration not stated)	18	15	30	-6	46*	65*
COc1ccc(-c2cc(C(F)(F)F)nc(S(=O)(=O)CCCC(=O)Nc3cccc(O)c3)n2)cc1OC	20	0	10	6	55*	22
